Measurements: ChEMBL document CHEMBL2163267, “Novel N-linked aminopiperidine inhibitors of bacterial topoisomerase type II with reduced pK(a): antibacterial agents with an improved safety profile” (J Med Chem, 2012)
≈ marks a conversion by molar mass, not a printed value.

What was measured:
[1] = test system: Pseudomonas aeruginosa; assay: Antibacterial activity against Pseudomonas aeruginosa PAO1 after 18 to 24 hrs by CLSI broth microdilution method; format: functional
[2] = test system: Staphylococcus aureus; assay: Antibacterial activity against methicillin-susceptible Staphylococcus aureus after 18 to 24 hrs by CLSI broth microdilution method; format: functional
[3] = test system: Streptococcus pneumoniae; assay: Antibacterial activity against penicillin-susceptible Streptococcus pneumoniae D39 after 18 to 24 hrs by CLSI broth microdilution method; format: functional
[4] = test system: Escherichia coli; assay: Antibacterial activity against Escherichia coli W3110 after 18 to 24 hrs by CLSI broth microdilution method; format: functional
[5] = Inhibition of Escherichia coli DNA topoisomerase 4 subunit ParC/DNA topoisomerase 4 subunit ParE ATPase activity after 24 hrs by malachite green staining-based colorimetric assay
[6] = Fraction unbound in human plasma at 10 uM by equilibrium dialysis method; format: ADME, cell-free
In short: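 Equilibrium dialysis. Compound at 10 μM in the plasma (donor) chamber against phosphate buffer, rotated at 37 °C for 16 h. Drug in the plasma and buffer samples quantified by LC-MS/MS after methanol protein precipitation with internal standard. Standard curve 10 nM to 10 μM.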

[7] = Octanol-phosphate buffer partition coefficient, log D of the compound at pH 7.4 by shake flask method; format: physicochemical
In short: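 Shake-flask partition between n-octanol and 10 mM phosphate buffer at pH 7.4. Shaken 1 h at 1200 rpm to reach equilibrium. Phases analysed by LC/UV, with MS for mass confirmation.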

[8] = biological target: Voltage-gated inwardly rectifying potassium channel KCNH2 (Homo sapiens, UniProt Q12809); assay: Inhibition of human ERG by Ionworks assay
[9] = Dissociation constant, pKa of the compound by pH metric assay; format: physicochemical
In short: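 pH-metric titration on an automated titrator, run in triplicate. Accuracy about 0.02 log units.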

Sequence of Voltage-gated inwardly rectifying potassium channel KCNH2 (Q12809 whole entry): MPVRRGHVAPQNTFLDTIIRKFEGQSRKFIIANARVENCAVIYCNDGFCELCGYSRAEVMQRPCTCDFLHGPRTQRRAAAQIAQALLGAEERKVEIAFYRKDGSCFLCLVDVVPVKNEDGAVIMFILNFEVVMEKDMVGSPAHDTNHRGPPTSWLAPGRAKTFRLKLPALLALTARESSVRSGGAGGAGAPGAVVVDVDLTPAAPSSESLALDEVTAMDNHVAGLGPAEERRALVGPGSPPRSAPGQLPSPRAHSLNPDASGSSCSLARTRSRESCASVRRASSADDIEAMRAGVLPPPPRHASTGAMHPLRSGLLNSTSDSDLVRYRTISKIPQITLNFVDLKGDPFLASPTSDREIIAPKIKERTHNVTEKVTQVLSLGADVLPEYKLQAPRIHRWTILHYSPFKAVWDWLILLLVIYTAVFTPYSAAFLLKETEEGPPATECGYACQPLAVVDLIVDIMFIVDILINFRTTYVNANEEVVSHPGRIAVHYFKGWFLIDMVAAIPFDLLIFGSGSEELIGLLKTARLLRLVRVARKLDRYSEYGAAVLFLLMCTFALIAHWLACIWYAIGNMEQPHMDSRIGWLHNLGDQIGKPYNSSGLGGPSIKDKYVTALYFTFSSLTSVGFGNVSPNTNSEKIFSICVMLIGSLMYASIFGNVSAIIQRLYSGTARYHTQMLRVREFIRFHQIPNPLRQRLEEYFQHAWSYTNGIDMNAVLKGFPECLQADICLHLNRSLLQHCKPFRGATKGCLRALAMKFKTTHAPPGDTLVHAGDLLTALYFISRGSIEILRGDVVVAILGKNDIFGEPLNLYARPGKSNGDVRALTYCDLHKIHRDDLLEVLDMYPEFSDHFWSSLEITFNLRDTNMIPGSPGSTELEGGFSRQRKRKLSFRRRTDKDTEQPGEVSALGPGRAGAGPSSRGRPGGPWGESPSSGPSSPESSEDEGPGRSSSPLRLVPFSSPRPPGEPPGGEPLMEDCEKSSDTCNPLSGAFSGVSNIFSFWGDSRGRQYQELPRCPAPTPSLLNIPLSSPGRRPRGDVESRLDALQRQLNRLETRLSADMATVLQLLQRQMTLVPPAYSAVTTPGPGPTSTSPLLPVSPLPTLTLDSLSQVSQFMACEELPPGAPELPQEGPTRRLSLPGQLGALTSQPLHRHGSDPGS

| SMILES | MIC [1] | MIC [2] | MIC [3] | MIC [4] | IC50 [5] | fraction unbound at 10 µM [6] | logD [7] | IC50 [8] | pKa [9] |
| --- | --- | --- | --- | --- | --- | --- | --- | --- | --- |
| COc1ccc2ncc(=O)n(CCN3CC[C@H](NCc4ccc5c(n4)NC(=O)CO5)[C@H](F)C3)c2c1 | 8 µg/mL (≈ 16.6 µM) | 0.03 µg/mL (≈ 0.0622 µM) | 0.13 µg/mL (≈ 0.269 µM) | 0.5 µg/mL (≈ 1.04 µM) | – | – | – | – | – |
| N#Cc1ccc2ccc(=O)n(CCN3CC[C@@H](NCc4cc5c(cn4)OCCO5)[C@@H](O)C3)c2c1 | > 8 µg/mL | 0.06 µg/mL (≈ 0.13 µM) | – | 1 µg/mL (≈ 2.17 µM) | 41 nM | 0.24 | 0.45 | 117000 nM | – |
| N#Cc1ccc2ccc(=O)n(CCN3CC[C@H](NCc4ccc5c(n4)NC(=O)CO5)[C@H](O)C3)c2c1 | 2 µg/mL (≈ 4.21 µM) | 0.25 µg/mL (≈ 0.527 µM) | – | 0.5 µg/mL (≈ 1.05 µM) | 17 nM | 0.21 | 0.11 | – | – |
| N#Cc1ccc2ccc(=O)n(CCN3CC[C@@H](NCc4ccc5c(n4)NC(=O)CO5)[C@@H](O)C3)c2c1 | 2 µg/mL (≈ 4.21 µM) | 0.5 µg/mL (≈ 1.05 µM) | – | 0.5 µg/mL (≈ 1.05 µM) | 15 nM | 0.18 | 0.1 | – | – |
| COc1ccc2ncc(=O)n(CCN3CC[C@H](NCc4cc5c(cn4)OCCO5)[C@H](O)C3)c2c1 | 8 µg/mL (≈ 17.1 µM) | 0.03 µg/mL (≈ 0.0642 µM) | – | 0.5 µg/mL (≈ 1.07 µM) | 5 nM | 0.19 | – | – | – |
| COc1ccc2ncc(=O)n(CCN3CC[C@@H](NCc4cc5c(cn4)OCCO5)[C@@H](O)C3)c2c1 | > 8 µg/mL | 0.06 µg/mL (≈ 0.128 µM) | – | 1 µg/mL (≈ 2.14 µM) | 6 nM | 0.14 | – | – | 7.97 |
| COc1ccc2ncc(=O)n(CCN3CC[C@H](NCc4ccc5c(n4)NC(=O)CO5)[C@H](O)C3)c2c1 | 2 µg/mL (≈ 4.16 µM) | 0.06 µg/mL (≈ 0.125 µM) | – | 0.25 µg/mL (≈ 0.52 µM) | 17 nM | 0.14 | 0.39 | 172000 nM | – |
| COc1ccc2ncc(=O)n(CCN3CC[C@@H](NCc4ccc5c(n4)NC(=O)CO5)[C@@H](O)C3)c2c1 | 2 µg/mL (≈ 4.16 µM) | 0.13 µg/mL (≈ 0.271 µM) | – | 0.25 µg/mL (≈ 0.52 µM) | 23 nM | 0.05 | 0.37 | 152000 nM | – |
| CO[C@H]1CN(CCn2c(=O)ccc3ccc(C#N)cc32)CC[C@H]1NCc1ccc2c(n1)NC(=O)CO2 | 8 µg/mL (≈ 16.4 µM) | 0.13 µg/mL (≈ 0.266 µM) | 0.5 µg/mL (≈ 1.02 µM) | 1 µg/mL (≈ 2.05 µM) | 28 nM | 0.5 | 0.32 | – | – |
| COc1ccc2ncc(=O)n(CCN3CC[C@@H](NCc4ccc5c(n4)NC(=O)CO5)[C@@H](F)C3)c2c1 | 8 µg/mL (≈ 16.6 µM) | 0.03 µg/mL (≈ 0.0622 µM) | 0.13 µg/mL (≈ 0.269 µM) | 0.5 µg/mL (≈ 1.04 µM) | – | 0.25 | 0.83 | – | – |
| CO[C@@H]1CN(CCn2c(=O)ccc3ccc(C#N)cc32)CC[C@H]1NCc1ccc2c(n1)NC(=O)CO2 (single isomer, unassigned; enantiomer 1) | > 8 µg/mL | 0.13 µg/mL (≈ 0.266 µM) | 0.25 µg/mL (≈ 0.512 µM) | 2 µg/mL (≈ 4.09 µM) | 35 nM | 0.27 | 0.81 | – | 7.53 |
| COc1ccc2ncc(=O)n(CCN3CC[C@H](NCc4ccc5c(n4)NC(=O)CO5)[C@@H](F)C3)c2c1 (single isomer, unassigned; enantiomer B) | 4 µg/mL (≈ 8.29 µM) | < 0.01 µg/mL | 0.06 µg/mL (≈ 0.124 µM) | 0.5 µg/mL (≈ 1.04 µM) | < 9 nM | 0.04 | 1.38 | – | 6.86 |
| COc1ccc2ncc(=O)n(CCN3CC[C@@H](NCc4cc5c(cn4)OCCO5)[C@H](O)C3)c2c1 (single isomer, unassigned; enantiomer B) | > 8 µg/mL | 0.06 µg/mL (≈ 0.128 µM) | 0.06 µg/mL (≈ 0.128 µM) | 2 µg/mL (≈ 4.28 µM) | 3 nM | 0.18 | – | – | 7.4 |
| COc1ccc2ncc(=O)n(CCN3CC[C@H](NCc4cc5c(cn4)OCCO5)[C@@H](F)C3)c2c1 (single isomer, unassigned; enantiomer B) | > 8 µg/mL | 0.06 µg/mL (≈ 0.128 µM) | 0.13 µg/mL (≈ 0.277 µM) | 8 µg/mL (≈ 17 µM) | 26 nM | 0.09 | 1.68 | – | 6.46 |
